Test results taken from ChEMBL document CHEMBL4422613, “Amarisolide F, an Acylated Diterpenoid Glucoside and Related Terpenoids from Salvia amarissima” (J Nat Prod, 2019).

What was measured:
MDA-MB-231 = assay: Cytotoxicity against human MDA-MB-231 cells after 72 hrs by sulforhodamine B assay; type: functional, cell-based; settings: MDA-MB-231, 72 h
Homo sapiens [1] = species on record: Homo sapiens; assay: Inhibition of MDR protein in human MCF7/Vin cells cultured in absence of vinblastine assessed as reversal fold at 42.1 uM after 72 hrs by sulforhodamine B assay; type: cell-based
Summary of the method: (§1)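 Sensitive MCF-7 and MDR MCF-7/Vin cells in RPMI 1640 with 10% FBS at 37 °C, 5% CO2. The Vin+ stock was kept in medium with […] vinblastine and the Vin− stock in vinblastine-free medium. Cells were exposed to vinblastine (0.7 nM–11 μM) with or without compound (42.1 μM) for 72 h.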

HCT-116 = assay: Cytotoxicity against human HCT116 cells after 72 hrs by sulforhodamine B assay; type: functional, cell-based; settings: HCT-116, 72 h
HeLa = assay: Cytotoxicity against human HeLa cells after 72 hrs by sulforhodamine B assay; type: functional, cell-based
Homo sapiens [2] = species on record: Homo sapiens; assay: Inhibition of MDR protein in human MCF7/Vin cells cultured in presence of vinblastine assessed as reversal fold at 42.1 uM after 72 hrs by sulforhodamine B assay; type: cell-based; summary of the method: as §1
HCT-15 = assay: Cytotoxicity against human HCT15 cells after 72 hrs by sulforhodamine B assay; type: functional, cell-based; settings: HCT-15, 72 h
MCF7 = assay: Cytotoxicity against human MCF7 cells after 72 hrs by sulforhodamine B assay; type: functional, cell-based; settings: MCF7, 72 h
Summary of the method: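 Cells kept in RPMI 1640 with 10% FBS at 37 °C, 5% CO2 in humidified air. Log-phase cells were treated in triplicate with compound at 0.4–42.1 μM for 72 h.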

Homo sapiens [3] = species on record: Homo sapiens; assay: Inhibition of MDR protein in human MCF7/Vin cells cultured in absence of vinblastine assessed as reversal fold at 5 ug/ml after 72 hrs by sulforhodamine B assay; type: cell-based
Homo sapiens [4] = species on record: Homo sapiens; assay: Inhibition of MDR protein in human MCF7/Vin cells cultured in presence of vinblastine assessed as reversal fold at 5 ug/ml after 72 hrs by sulforhodamine B assay; type: cell-based
Homo sapiens [5] = species on record: Homo sapiens; assay: Inhibition of MDR protein in human MCF7/Vin cells cultured in absence of vinblastine assessed as reversal fold after 72 hrs by sulforhodamine B assay; type: cell-based
Homo sapiens [6] = species on record: Homo sapiens; assay: Inhibition of MDR protein in human MCF7/Vin cells cultured in presence of vinblastine assessed as reversal fold after 72 hrs by sulforhodamine B assay; type: cell-based
Homo sapiens [7] = species on record: Homo sapiens; assay: Inhibition of MDR protein in human MCF7/Vin cells cultured in presence of vinblastine assessed as reversal fold at 25 ug/ml after 72 hrs by sulforhodamine B assay; type: cell-based
Homo sapiens [8] = species on record: Homo sapiens; assay: Inhibition of MDR protein in human MCF7/Vin cells cultured in absence of vinblastine assessed as reversal fold at 25 ug/ml after 72 hrs by sulforhodamine B assay; type: cell-based

SMILES: CC(=O)OC[C@H]1O[C@@H](OC(=O)[C@H]2CC[C@@]34COC(=O)[C@@]3(O)CC=C[C@@]4(O)[C@@]2(C)CC(=O)c2ccoc2)[C@H](O)[C@@H](O)[C@@H]1O
- IC50 (MDA-MB-231): > 42 µM
- fold change (FC) (Homo sapiens [1]): 2.1
- IC50 (HCT-116): > 42 µM
- IC50 (HeLa): > 42 µM
- fold change (FC) (Homo sapiens [2]): 12
- IC50 (HCT-15): > 42 µM
- IC50 (MCF7): > 42 µM

SMILES: COC(=O)[C@H]1[C@H]2C[C@@H]3c4[nH]c5cc(OC)ccc5c4CCN3C[C@H]2C[C@@H](OC(=O)c2cc(OC)c(OC)c(OC)c2)[C@@H]1OC
- fold change (FC) (Homo sapiens [3]): 5
- fold change (FC) (Homo sapiens [4]): 29.2

SMILES: O=C1C=CC[C@]2(O)C(=O)OC[C@@]12CCc1ccc(-c2ccoc2)oc1=O
- fold change (FC) (Homo sapiens [5]): 3.1
- fold change (FC) (Homo sapiens [6]): 5.8

SMILES: C[C@@H]1C(=O)CC2=C(/C=C\C=C\[C@@]13C[C@@H](O)c1ccoc1[C@H]3O)C(=O)OC2
- fold change (FC) (Homo sapiens [7]): 10700
- fold change (FC) (Homo sapiens [8]): 8440

SMILES: CC(=O)O[C@H]1O[C@@H](c2ccoc2)C[C@]12[C@H](C)C(=O)C[C@@]13COC(=O)C1=CC=C[C@H]32
- fold change (FC) (Homo sapiens [5]): 54
- fold change (FC) (Homo sapiens [6]): 2.6
